Screening results as filed in PubChem.
ERAP1 HTS inh: human ERAP1 aminopeptidase inhibitors, primary screen, biochemical, single point, plate reader; 340,000 tested, 0.15% active; recombinant ERAP1, Leu-AMC fluorescence, 60 min; inhibition, % at 10.7 µM;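 active means mean replicate inhibition of at least 30%, or all replicates individually reaching that 30% level; inactive means mean below 30% and not every replicate reaching it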
DENV2 CPE rescue: inhibitors of DENV2 cytopathic effect, primary screen, cell-based, plate reader, single concentration; CPE inhibition, % at 9.99 µM; DENV2-infected cells, cytopathic effect rescue; 350,000 tested, 1.7% active; in the data active means CPE inhibition above about 20%, passing the limit was not always enough; inconclusive means no clear call, values can overlap the other calls; tested in BHK-21 cells
CAL PDZ FP-1: untagged CAL PDZ binding inhibitors, primary screen, biochemical, fluorescence polarization, HTS; Golgi-associated PDZ and coiled-coil motif-containing protein (Homo sapiens), Q9HD26; purified CAL PDZ, TMR-peptide fluorescence polarization, 1 h; inhibition, % at 24.9 µM; 300,000 tested, 0.92% active;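 active means mean inhibition of at least 30% with at least half of replicates also reaching 30%; inconclusive means no clear call, values can overlap the other calls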
SIRT5 block: SIRT5 desuccinylase inhibitors, primary screen, biochemical, fluorescence imaging, single point, set 5; NAD-dependent protein deacylase sirtuin-5, mitochondrial (Homo sapiens), Q9NXA8; Purified SirT5, succinyl-peptide AMC, trypsin-coupled fluorescence; inhibition, % at 15 µM; 330,000 tested, 1.1% active; AID 652115, 2013; in the data active means inhibition above about 15%; inconclusive means no clear call, values can overlap the other calls
Target sequence (Q9NXA8 whole entry, looked up): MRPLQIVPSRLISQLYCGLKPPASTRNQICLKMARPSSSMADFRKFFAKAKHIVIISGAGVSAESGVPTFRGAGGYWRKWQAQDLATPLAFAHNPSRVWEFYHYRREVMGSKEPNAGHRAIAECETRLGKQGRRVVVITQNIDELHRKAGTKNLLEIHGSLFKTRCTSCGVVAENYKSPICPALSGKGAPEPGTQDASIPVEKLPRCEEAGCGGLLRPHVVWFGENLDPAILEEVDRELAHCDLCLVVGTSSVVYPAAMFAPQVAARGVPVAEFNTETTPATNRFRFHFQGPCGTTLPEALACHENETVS
S100A4 inh HTS: inhibitors of S100A4-myosin IIA peptide binding, primary screen, biochemical, fluorescence polarization, TAMRA-MyoIIA peptide; inhibition, % at 10.7 µM; 360,000 tested, 0.14% active; Protein S100-A4 (Homo sapiens), P26447;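 active means mean inhibition of at least 70% across replicates, with every replicate also reaching that level; inconclusive means mean inhibition reaches 70% but some replicates fall short; inactive means mean inhibition below 70%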
Target sequence (P26447 whole entry, looked up): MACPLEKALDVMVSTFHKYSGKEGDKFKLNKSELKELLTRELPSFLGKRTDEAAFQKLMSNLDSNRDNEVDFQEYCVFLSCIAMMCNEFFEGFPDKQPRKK
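Test system: S100A4 monomer protein. Medium: HEPES buffer with Ca2+, pH 7.2. Reagent: fluorescent myosin IIA peptide, 5 nM. Compound dosing: single-point compound testing. Timing: 5 min between mix addition and reading. Benchmarks: DMSO neutral and TFP positive wells.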
CAL PDZ FP-2: CAL PDZ peptide-binding inhibitors, primary screen, biochemical, fluorescence polarization, Cer-tagged CAL PDZ, HTS. Golgi-associated PDZ and coiled-coil motif-containing protein (Homo sapiens), Q9HD26. purified CAL PDZ, TMR-peptide fluorescence polarization, 1 h. inhibition, % at 20 µM. 330,000 tested, 0.02% active. AID 504414, 2011;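 active means highest replicate inhibition of at least 40%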
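Test system: tagged CAL PDZ domain / Buffer or medium: sodium phosphate/NaCl buffer pH 7.4 with TCEP, IgG, Thesit / Reagent: TMR-labelled reporter peptide T*-PRC34 bound in PDZ groove / Compound dosing: single point, 20 µM / Schedule: 1 h incubation at room temperature before polarization reading / Technique: fluorescence polarization (mP) / Benchmarks: unlabelled peptide, DMSO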
Numbers stand for hits; - = inactive; ? = inconclusive; . = not tested or not shown; + = active, no number; ! = a repeat was not active. In the library only some 2.9% were active in any assay of this set; here they are far more common.

SMILES	ERAP1 HTS inh	DENV2 CPE rescue	CAL PDZ FP-1	SIRT5 block	S100A4 inh HTS	CAL PDZ FP-2
C[C@H](CO)N1C[C@H](C)[C@@H](CN(C)S(C)(=O)=O)OCCCC[C@H](C)Oc2ccc(NC(=O)Nc3ccc(F)cc3)cc2C1=O	.	26	.	.	.	.
O=C(C[C@H]1CC[C@@H]2NC[C@@H](O)COC[C@H]2O1)NCc1ccc(Oc2ccccc2)cc1	-	-	.	-	-	.
O=C1NC(=S)S/C1=C\C=C\c1ccc([N+](=O)[O-])o1	-	-	-	25.3	-	-
COc1ccc2[nH]c(=O)c(CN(C(=O)C3CCCO3)c3ccc(C)c(C)c3)cc2c1 (centres undefined)	.	-	47.7	-	-	-
C/C=C/c1ccc([C@@H]2[C@H](CO)N(C(=O)c3cnccn3)C23CN(C(=O)C2CCC2)C3)cc1	-	-	.	-	-	.
CC(=O)Nc1cccc(NC(=O)CCNC(=O)c2ccc(Cl)cc2)c1	-	-	-	-	-	-
COc1ccc(S(=O)(=O)N(C)C[C@@H]2Oc3ccc(NC(=O)Nc4c(C)noc4C)cc3CC(=O)N([C@@H](C)CO)C[C@@H]2C)cc1	-	-	.	-	-	.
O=c1c2sc3nc(N4CCOCC4)c4c(c3c2ncn1-c1ccccc1)CCCC4	-	-	-	-	-	-
COc1ccc(NC(=O)N[C@@H]2CC[C@H](CCn3cc(-c4ccccn4)nn3)O[C@H]2CO)cc1	-	-	.	-	-	.
CC1CCCN(C(=O)COC(=O)/C=C/c2ccc(C(F)(F)F)cc2)C1 (centres undefined)	-	-	72	-	-	-
Cc1cc(C)c2c(CN3CCC(C)CC3)cc(=O)oc2c1	-	-	80	-	-	-
CCC(=O)N1CCC2(CC1)CN(C(=O)Nc1ccccc1F)[C@@H](CO)c1[nH]c3cc(OC)ccc3c12	.	-	.	.	.	.
CCN1/C(=C/c2ccc3cc(C)ccc3[n+]2CC)Sc2cc(C)c(C)cc21	33	-	-	-	-	-
C[C@@H]1CN([C@H](C)CO)C(=O)c2cccc(NC(=O)NC3CCCCC3)c2O[C@H]1CN(C)C	-	-	.	-	-	.
N#CCCN(C(=O)COC(=O)c1ccc(S(=O)(=O)N2CCOCC2)cc1)c1ccccc1	-	-	.	-	-	-
O=C(c1ccccn1)C1CCCN(Cc2cn[nH]c2-c2cc3ccccc3o2)C1 (centres undefined)	-	-	-	-	-	-
COC(=O)CCC(=O)N1CCOCCOCCOCC1	-	-	40	-	-	-
O=C(CN1CCOCC1)N1CCCCN2[C@H](CO)[C@H](c3ccc(C#Cc4ccccc4F)cc3)[C@H]2C1	-	-	.	-	-	.
O=C(C[C@H]1CC[C@H]2[C@@H](COC[C@@H](O)CN2C(=O)Nc2cc(Cl)cc(Cl)c2)O1)N1CCCCC1	-	30	.	-	-	.
CCOC(=O)c1cc2c(=Cc3ccc(N(C)C)cc3)c3ccccc3n2[n+]1C	-	34.9	-	-	-	-
Cc1ccc(S(=O)(=O)N(C)C[C@H]2Oc3ccc(NS(=O)(=O)c4ccccc4)cc3CC(=O)N([C@H](C)CO)C[C@@H]2C)cc1	-	-	.	-	-	.
COc1ccc(S(=O)(=O)N(C)C[C@H]2OCCCC[C@H](C)Oc3ccc(NS(=O)(=O)c4ccc(C)cc4)cc3C(=O)N([C@H](C)CO)C[C@H]2C)cc1	-	-	.	29	-	.
COc1ccc2c3c(n(C)c2c1)[C@@H](CO)N(C(=O)Nc1ccc(F)cc1)CC31CN(S(=O)(=O)c2cccs2)C1	.	46	.	.	.	.
CCOc1ccc(NC(=O)CN2CCN(C(=O)C3CCCO3)CC2)cc1 (centres undefined)	-	-	-	-	-	-
Cc1ccc(NC(=O)C2CCN(C(=O)c3cccs3)CC2)c(C)c1	34	-	-	-	-	-
SMILES	ERAP1 HTS inh	DENV2 CPE rescue	CAL PDZ FP-1	SIRT5 block	S100A4 inh HTS	CAL PDZ FP-2
Cc1nnc2sc(SCC(=O)Nc3cccc(Cl)c3)nn2c1=O	-	-	99.5	-	-	-
O=C(Nc1cccc(NC(=O)c2ccc(Br)o2)n1)c1ccc(Br)o1	.	.	.	.	.	-
Cc1noc(C)c1S(=O)(=O)Nc1ccc2c(c1)C(=O)N([C@H](C)CO)C[C@H](C)[C@@H](CN(C)Cc1ccc(C(F)(F)F)cc1)OCCCC[C@H](C)O2	-	-	.	25	-	.
O=C(NNS(=O)(=O)c1ccc(F)cc1)C1CC(c2cccnc2)=NO1 (centres undefined)	-	-	74.3	-	-	-
COc1ccc(NC(=O)N(C)C[C@@H]2Oc3c(NC(=O)NC(C)C)cccc3C(=O)N([C@H](C)CO)C[C@@H]2C)cc1	-	-	.	-	-	.
CC(=O)N(C)C[C@H]1Oc2cc(-c3ccccc3)ccc2S(=O)(=O)N([C@@H](C)CO)C[C@H]1C	-	-	.	-	-	.
O=C(O)C[C@H]1C[C@H]2c3cc(NC(=O)NC4CCCC4)ccc3O[C@H]2[C@@H](CO)O1	-	-	.	-	-	.
COCC(=O)N(C)C[C@@H]1Oc2ncc(C#CC(C)(C)O)cc2C(=O)N([C@@H](C)CO)C[C@@H]1C	-	24	.	-	-	.
COc1ccc(S(=O)(=O)N(C)C[C@H]2OCc3cnnn3CCCC(=O)N([C@@H](C)CO)C[C@@H]2C)cc1	-	-	.	-	-	.
COc1cc(C2NC(=O)NC(C)=C2C(=O)OC2CCCC(C)C2)cc(Br)c1O (centres undefined)	-	46	-	-	-	-
CO[C@@H]1CN(C)C(=O)c2cc(NC(=O)Nc3ccccc3F)ccc2OC[C@@H](C)N(CC2CC2)C[C@H]1C	-	-	.	-	-	.
Cc1noc(C)c1S(=O)(=O)Nc1ccc2c(c1)CC(=O)N([C@@H](C)CO)C[C@H](C)[C@H](CN(C)C(=O)NC(C)C)O2	-	-	.	-	-	.
C[C@H](CO)N1C[C@H](C)[C@H](CN(C)C(=O)CCCN(C)C)OCCCC[C@H](C)Oc2ccc(NS(=O)(=O)c3ccc(F)cc3)cc2C1=O	-	-	.	-	-	.
COc1ccc(S(=O)(=O)N2CCC(C(=O)NCCC(=O)NCc3cccnc3)CC2)cc1	-	75	.	-	-	.
CCCc1cc(=O)oc2c(CN(CC)CC)c(O)c(Cl)cc12	189.4	-	-	-	-	-
CC(C)NC(=O)N(C)C[C@H]1Oc2ncc(C#Cc3ccccc3F)cc2C(=O)N([C@H](C)CO)C[C@@H]1C	-	-	.	-	-	.
C[C@H](CO)N1C[C@H](C)[C@@H](CN(C)C(=O)C2CC2)Oc2cc(C#Cc3ccccc3)ccc2S1(=O)=O	-	174	.	-	-	.
Cc1cc(C)c2nc3sc(=Cc4ccc(-c5ccccc5C(=O)O)o4)c(=O)n3c2c1	-	?	.	-	-	.
COC(=O)[C@@]1(Cc2ccccc2)C=C[C@@H](C)N1C(C)=O	-	-	-	-	-	-
